Assay outcomes from PubChem BioAssay.
Jurkat NFkB inh = inhibitors of induced NF-kB luciferase reporter, primary screen, TCR NF-kB activation inhibitor project, cell-based, luminescence, uHTS; Jurkat, PMA/ionomycin-induced NF-kB luciferase reporter; inhibition, % at 4 µM; 330,000 compounds, 0.53% hits; AID 435003, 2010; in the data active means inhibition above about 50%
GPR7 antagonist = GPR7 receptor antagonists, primary screen, cell-based, fluorescence, single concentration. inhibition, % at 4.4 µM. 290,000 compounds, 1.1% hits. AID 1861, 2009. Neuropeptides B/W receptor type 1 (Homo sapiens), P48145. GPR7-expressing cells, fluorescence antagonist assay; in the data active means inhibition above about 16%, passing the limit was not always enough;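 further: cells stimulated with the agonist NPW; 0% = agonist with vehicle and 100% = vehicle without agonist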
Target sequence (P48145 whole entry, looked up): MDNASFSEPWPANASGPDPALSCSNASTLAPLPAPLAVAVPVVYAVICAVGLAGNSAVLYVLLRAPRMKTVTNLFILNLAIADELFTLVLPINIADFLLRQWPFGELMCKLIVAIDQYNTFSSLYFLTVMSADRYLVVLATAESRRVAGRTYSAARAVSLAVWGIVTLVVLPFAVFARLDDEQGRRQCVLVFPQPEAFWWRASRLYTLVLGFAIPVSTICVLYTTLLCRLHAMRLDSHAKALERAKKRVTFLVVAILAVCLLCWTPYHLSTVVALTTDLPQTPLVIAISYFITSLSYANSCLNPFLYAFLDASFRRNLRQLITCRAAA
T cruzi repl = inhibitors of intracellular T. cruzi growth, primary screen, luminescence, NIH3T3 host cells; 300,000 compounds, 1.4% hits; T. cruzi beta-gal in NIH3T3, 90 h; inhibition, % (no concentration beside the values);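 active means mean inhibition across valid replicates above about 55%, limit read from the data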;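 further: signal also drops with host cell toxicity which is not excluded here; 0% = plate median of DMSO wells and 100% = zero luminescence signal; higher percent means less beta-gal luminescence so fewer parasites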
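assay system = mouse NIH/3T3 fibroblasts infected with β-gal-expressing T. cruzi Tulahuen C4 | input = 5,000 NIH/3T3 host cells per well | buffer or medium = DMEM plus 2% FBS | timing = 3 h host attachment, then at least 90 h co-culture | measured by = GalScreen luminescence, 60 min | evaluation = luminescence reflecting intracellular parasite burden, expressed as percent inhibition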
HSF1 inh = HSF1 inhibitors in luciferase reporter cells, primary screen, cell-based, NIH3T3, luminescence. NIH3T3-HGL HSE-luciferase, MG132-induced, luminescence 8 h; hits give low values. activity change, negative = inhibition, % at 7.5 µM (by protocol). 300,000 compounds, 0.77% hits. AID 2098, 2009;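 active means more than half of replicate wells show activity change below -50%, luminescence cut by over half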;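 further: luciferase reports HSF-1 transcriptional activity via heat shock element; 0% = median of DMSO wells and -100% = zero luminescence signal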
HSF1 activator = HSF-1 activators, primary screen, NIH3T3-HGL cells, MG132 stress, luminescence, single point; NIH3T3-HGL HSF-1 luciferase reporter, 8 h; 100% = twice DMSO control signal; activation, % at 9 µM; 300,000 compounds, 1.7% hits;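 active means mean replicate activation of at least 50% with a set share of replicates each reaching 50%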;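 further: 0% = median of the neutral control wells and 100% = twice that signal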
697 NFkB inh = inhibitors of PMA/ionomycin-induced NF-kB reporter, 697 cells, primary screen, B-cell NF-kB inhibitor project, cell-based, luminescence, uHTS | 697 B-cell NF-kB luciferase reporter, 16 h | inhibition, % at 4 µM | 330,000 compounds, 0.33% hits | AID 435022, 2010; in the data active means inhibition above about 35%
Numbers without * were called inactive; nt = not tested or not shown. Sampled rows, rich in hits. Any-hit rate of the full collection: about 4.8%.

SMILES	Jurkat NFkB inh	GPR7 antagonist	T cruzi repl	HSF1 inh	HSF1 activator	697 NFkB inh
CCN(CC)CCn1nc2c3c(cccc3c1=O)-c1ccccc1-2	30.7	-10.8	57.9*	105.7	173.1*	-173.1
O=C(NC1CCCC1)C(c1ccncc1)N(Cc1ccccc1)C(=O)c1ccc(-c2ccccc2)[nH]1 (stereo not given)	-7.9	-2.1	61.4*	44.0	73.4*	-5.8
CCN(CC)CCOC(=O)c1ccc(NC(=O)c2cn(-c3ccccc3)nc2-c2cccs2)cc1	-12.0	-0.5	nt	nt	nt	-41.8
O=[N+]([O-])c1ccc(Sc2ccccc2)nc1	11.0	-2.1	-3.4	16.9	53.4*	16.9
Cc1cc(C(=O)C(C)Sc2cccc[n+]2[O-])c(C)n1-c1ccc(Cl)cc1 (stereo not given)	-13.1	-8.0	-3.6	13.8	8.9	-55.8
Cc1ccc(-c2nc3ccccc3[nH]2)cc1NC(=O)c1sc2cc(Cl)ccc2c1Cl	-45.2	12.0	60.4*	8.5	5.4	-34.8
N=C(N)N=Nc1c(O)[nH]c2ccc(Br)cc12	-3.7	-1.9	17.2	-1.5	12.0	-16.0
CC(C)CNC(=O)C1CCN(Cc2ccc(OCc3ccccc3)cc2)CC1	-38.2	12.3	9.1	-60.6*	-70.9	18.1
N#CCC(=O)Nc1ccc(C(=O)OCC(=O)Nc2ccccc2Sc2ccccc2)cc1	-23.3	-4.5	17.0	20.6	63.3*	-29.2
O=S(=O)(N[C@H](CO)Cc1ccccc1)c1ccc(Br)cc1F	nt	nt	nt	nt	nt	8.6
CCC(c1nnnn1Cc1ccco1)N(Cc1cc2cc(C)cc(C)c2[nH]c1=O)CC1CCCO1 (stereo not given)	5.5	2.7	24.3	52.1	64.1*	6.5
CCN(CC)CCN(C(=O)c1ccc(S(=O)(=O)N(C)C2CCCCC2)cc1)c1nc2ccc(OC)cc2s1	-32.0	-9.9	64.6*	-1.8	4.7	-45.6
C/C(CC(=O)Nc1ccc(N(C)C)cc1)=N\NC(=O)c1ccccn1	-20.7	-0.4	nt	nt	nt	-26.4
CCOc1ccc(C2N(c3ccc(F)cc3)C(=O)C3CCCN32)cc1OC (stereo not given)	6.8	-16.0	4.2	-52.2*	-64.7	8.6
Cc1cccc(C)c1NC(=O)C1(NC(=O)C2CCC(=O)N2)CCCCC1 (stereo not given)	7.2	4.0	-18.8	-5.7	3.6	19.9
O=C1Nc2ccccc2C12NCCc1c2[nH]c2ccccc12 (stereo not given)	-3.4	-0.2	-9.2	2.4	4.8	-2.3
COc1cc(OC)cc(C(=O)NCC(=O)N2CCN(c3ccc(O)cc3)CC2)c1	27.1	-14.9	10.4	-4.3	-13.0	-9.0
Cc1nonc1C1CCCN1Cc1cn[nH]c1-c1ccc(-c2ccccc2)cc1 (stereo not given)	-12.8	-21.9	34.1	48.5	61.9*	-14.4
COc1ccc(-c2cc(-c3ccccc3)c(C#N)c(SCC(=O)Nc3ncc(C)s3)n2)cc1	-11.9	-2.5	56.2*	-3.1	6.0	-19.6
Cc1ccc(C(=O)NC(=S)Nc2ccc(Oc3ccc(Cl)cc3)cc2)cc1	10.8	4.9	65.3*	-7.3	-4.9	1.4
CCOC(=O)[C@H]1[C@H]2COc3ccc(Cl)cc3[C@@H]2N2C(=O)CNC(=O)[C@@]12C	-2.1	nt	nt	nt	nt	-6.2
CCN1CCN(c2ccc(S(=O)(=O)N3CCCCC3)cc2NC(=O)c2ccc([N+](=O)[O-])s2)CC1	27.1	nt	54.7*	16.5	35.9	-9.9
CN1CCN(c2nc(Nc3cccc(C(F)(F)F)c3)nc(N3CCOCC3)n2)CC1	-24.4	-3.6	57.6*	-4.0	-11.1	-17.5
O=C1CC2(CCN(C(=O)c3cccc(F)c3)CC2)Oc2ccccc21	3.0	nt	-3.6	-3.3	-2.3	-3.9
COc1ccc(-c2cc(C(F)(F)F)nc(S(C)(=O)=O)n2)cc1	-5.0	19.2	-17.9	261.9	320.9*	-17.0
Cc1cc(N)n(-c2ccc(C(=O)O)cc2)n1	12.9	-2.4	-19.3	-67.0*	-73.7	5.7
Clc1cccc(/C=N/Nc2nnc(Cl)c3ccccc23)c1	-52.4	-1.0	9.2	49.7	57.5*	-45.8
